ChEMBL document CHEMBL1926614, “Substituted thiazoles V. synthesis and antitumor activity of novel thiazolo[2,3-b]quinazoline and pyrido[4,3-d]thiazolo[3,2-a]pyrimidine analogues” (2012)

Legend:
Format in all cases: functional
[1] = tested on: HL-60(TB); experiment: Growth inhibition of human HL-60(TB) cells at 10 uM after 48 hrs by coulter counting; conditions: HL-60, 48 h, read-out: GI
How it was run: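 Test compound was dissolved in DMSO and diluted in phosphate-buffered saline to a final DMSO level below 1%. Dilutions were plated in duplicate with cell culture at 6 × 10⁴ cells/ml. Vehicle controls held PBS and DMSO at matching dilutions. Incubation was at 37 °C, humidified, under 5% CO₂. Data were reported as percent growth of treated cells.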

[2] = tested on: RPMI-8226; experiment: Growth inhibition of human RPMI8226 cells at 10 uM after 48 hrs by coulter counting; conditions: RPMI-8226, 48 h, read-out: GI
How it was run: (§1)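 Single-dose primary screen across the full NCI 60-cell-line panel. Stocks were made in DMSO and diluted in PBS to a final DMSO below 1%. Cultures at 6 × 10⁴ cells/ml were run in duplicate wells alongside PBS/DMSO vehicle controls at 37 °C in humidified 5% CO₂. Data were expressed as percent growth of treated cells.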

[3] = tested on: DU-145; experiment: Growth inhibition of human DU145 cells at 10 uM after 48 hrs by coulter counting; conditions: DU-145, 48 h, read-out: GI; how it was run: as §1
[4] = tested on: MOLT-4; experiment: Growth inhibition of human MOLT4 cells at 10 uM after 48 hrs by coulter counting; conditions: MOLT-4, 48 h, read-out: GI; how it was run: as §1
[5] = tested on: A498; experiment: Growth inhibition of human A498 cells at 10 uM after 48 hrs by coulter counting; conditions: A498, 48 h, read-out: GI; how it was run: as §1
[6] = tested on: NCI-H226; experiment: Growth inhibition of human NCI-H226 cells at 10 uM after 48 hrs by coulter counting; conditions: NCI-H226, 48 h, read-out: GI; how it was run: as §1
[7] = tested on: MCF7; experiment: Growth inhibition of human MCF7 cells at 10 uM after 48 hrs by coulter counting; conditions: MCF7, 48 h, read-out: GI; how it was run: as §1
[8] = tested on: T47D; experiment: Growth inhibition of human T47D cells at 10 uM after 48 hrs by coulter counting; conditions: read-out: GI
How it was run: (§2)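 Single-dose screen in the NCI 60 human tumor cell line panel (nine subpanels). Compounds dissolved in DMSO and diluted in phosphate buffered saline, keeping final DMSO below 1%. Added in duplicate wells to cells at 6 × 10⁴ cells/ml. Controls held PBS and DMSO at matching dilutions. Incubated at 37 °C, humidified, 5% CO₂. Reported as percent growth of treated cells.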

[9] = tested on: U-251; experiment: Growth inhibition of human U251 cells at 10 uM after 48 hrs by coulter counting; conditions: U-251, 48 h, read-out: GI; how it was run: as §2
[10] = tested on: ACHN; experiment: Growth inhibition of human ACHN cells at 10 uM after 48 hrs by coulter counting; conditions: read-out: GI; how it was run: as §1
[11] = tested on: MDA-MB-435; experiment: Growth inhibition of human MDA-MB-435 cells at 10 uM after 48 hrs by coulter counting; conditions: MDA-MB-435, 48 h, read-out: GI; how it was run: as §1
[12] = tested on: IGROV-1; experiment: Growth inhibition of human IGROV1 cells at 10 uM after 48 hrs by coulter counting; conditions: IGROV-1, 48 h, read-out: GI; how it was run: as §1
[13] = tested on: NCI-H522; experiment: Growth inhibition of human NCI-H522 cells at 10 uM after 48 hrs by coulter counting; conditions: NCI-H522, 48 h, read-out: GI; how it was run: as §1
[14] = tested on: M14; experiment: Growth inhibition of human M14 cells at 10 uM after 48 hrs by coulter counting; conditions: M14, 48 h, read-out: GI; how it was run: as §1
[15] = tested on: SK-MEL-2; experiment: Growth inhibition of human SK-MEL-2 cells at 10 uM after 48 hrs by coulter counting; conditions: SK-MEL-2, 48 h, read-out: GI; how it was run: as §1
[16] = tested on: NCI-H23; experiment: Growth inhibition of human NCI-H23 cells at 10 uM after 48 hrs by coulter counting; conditions: NCI-H23, 48 h, read-out: GI; how it was run: as §1
[17] = tested on: OVCAR-4; experiment: Growth inhibition of human OVCAR4 cells at 10 uM after 48 hrs by coulter counting; conditions: OVCAR-4, 48 h, read-out: GI; how it was run: as §1
[18] = tested on: SNB-75; experiment: Growth inhibition of human SNB75 cells at 10 uM after 48 hrs by coulter counting; conditions: SNB-75, 48 h, read-out: GI; how it was run: as §1
[19] = tested on: K562; experiment: Growth inhibition of human K562 cells at 10 uM after 48 hrs by coulter counting; conditions: K562, 48 h, read-out: GI; how it was run: as §1
[20] = tested on: LOX IMVI; experiment: Growth inhibition of human LOXIMVI cells at 10 uM after 48 hrs by coulter counting; conditions: read-out: GI; how it was run: as §1
[21] = tested on: NCI/ADR-RES; experiment: Growth inhibition of human NCI/ADR-RES cells at 10 uM after 48 hrs by coulter counting; conditions: read-out: GI; how it was run: as §1
[22] = tested on: SF-268; experiment: Growth inhibition of human SF268 cells at 10 uM after 48 hrs by coulter counting; conditions: SF-268, 48 h, read-out: GI; how it was run: as §1
[23] = tested on: SK-MEL-5; experiment: Growth inhibition of human SK-MEL-5 cells at 10 uM after 48 hrs by coulter counting; conditions: SK-MEL-5, 48 h, read-out: GI; how it was run: as §1
[24] = tested on: SF-295; experiment: Growth inhibition of human SF295 cells at 10 uM after 48 hrs by coulter counting; conditions: SF-295, 48 h, read-out: GI; how it was run: as §1
[25] = tested on: UACC-257; experiment: Growth inhibition of human UACC257 cells at 10 uM after 48 hrs by coulter counting; conditions: UACC-257, 48 h, read-out: GI; how it was run: as §2
[26] = tested on: BT-549; experiment: Growth inhibition of human BT549 cells at 10 uM after 48 hrs by coulter counting; conditions: BT-549, 48 h, read-out: GI; how it was run: as §1
[27] = Growth inhibition of human NCI-322M cells at 10 uM after 48 hrs by coulter counting; conditions: read-out: GI; how it was run: as §1
[28] = tested on: NCI-H460; experiment: Growth inhibition of human NCI-H460 cells at 10 uM after 48 hrs by coulter counting; conditions: NCI-H460, 48 h, read-out: GI; how it was run: as §1
[29] = tested on: SNB-19; experiment: Growth inhibition of human SNB19 cells at 10 uM after 48 hrs by coulter counting; conditions: SNB-19, 48 h, read-out: GI; how it was run: as §1
[30] = tested on: UO-31; experiment: Growth inhibition of human UO31 cells at 10 uM after 48 hrs by coulter counting; conditions: UO-31, 48 h, read-out: GI; how it was run: as §2
[31] = tested on: HCC 2998; experiment: Growth inhibition of human HCC2998 cells at 10 uM after 48 hrs by coulter counting; conditions: HCC 2998, 48 h, read-out: GI; how it was run: as §1
[32] = tested on: A549; experiment: Growth inhibition of human A549 cells at 10 uM after 48 hrs by coulter counting; conditions: A549, 48 h, read-out: GI; how it was run: as §1
[33] = tested on: HOP-62; experiment: Growth inhibition of human HOP62 cells at 10 uM after 48 hrs by coulter counting; conditions: HOP-62, 48 h, read-out: GI; how it was run: as §1
[34] = tested on: KM12; experiment: Growth inhibition of human KM12 cells at 10 uM after 48 hrs by coulter counting; conditions: KM12, 48 h, read-out: GI; how it was run: as §1
[35] = tested on: SK-MEL-28; experiment: Growth inhibition of human SK-MEL-28 cells at 10 uM after 48 hrs by coulter counting; conditions: SK-MEL-28, 48 h, read-out: GI; how it was run: as §1
[36] = tested on: EKVX; experiment: Growth inhibition of human EKVX cells at 10 uM after 48 hrs by coulter counting; conditions: read-out: GI; how it was run: as §1
[37] = tested on: CCRF-CEM; experiment: Growth inhibition of human CCRF-CEM cells at 10 uM after 48 hrs by coulter counting; conditions: read-out: GI; how it was run: as §1
[38] = tested on: CAKI-1; experiment: Growth inhibition of human Caki1 cells at 10 uM after 48 hrs by coulter counting; conditions: CAKI-1, 48 h, read-out: GI; how it was run: as §1
[39] = tested on: HT-29; experiment: Growth inhibition of human HT-29 cells at 10 uM after 48 hrs by coulter counting; conditions: HT-29, 48 h, read-out: GI; how it was run: as §1
[40] = tested on: HCT-116; experiment: Growth inhibition of human HCT116 cells at 10 uM after 48 hrs by coulter counting; conditions: HCT-116, 48 h, read-out: GI; how it was run: as §1
[41] = tested on: UACC-62; experiment: Growth inhibition of human UACC62 cells at 10 uM after 48 hrs by coulter counting; conditions: UACC-62, 48 h, read-out: GI; how it was run: as §2

With `CC1=CSC2=NC3=C(CCC/C3=C\c3cccs3)C(c3cccs3)N12` (stereo unspecified) the inhibition of growth at 10 µM [1] was 11.4%, the inhibition of growth at 10 µM [2] was > 10% and the inhibition of growth at 10 µM [3] was > 10%. The inhibition of growth at 10 µM [4] was > 10%, the inhibition of growth at 10 µM [5] was 14.3% and the inhibition of growth at 10 µM [6] was > 10%. For the same molecule, the inhibition of growth at 10 µM [7] was > 10%, the inhibition of growth at 10 µM [8] was > 10% and the inhibition of growth at 10 µM [9] was > 10%. For the same molecule, the inhibition of growth at 10 µM [10] was > 10%, the inhibition of growth at 10 µM [11] was > 10% and the inhibition of growth at 10 µM [12] was > 10%. The inhibition of growth at 10 µM [13] was > 10%, the inhibition of growth at 10 µM [14] was > 10% and the inhibition of growth at 10 µM [15] was > 10%. For the same molecule, the inhibition of growth at 10 µM [16] was > 10%, the inhibition of growth at 10 µM [17] was > 10% and the inhibition of growth at 10 µM [18] was 16.6%. For the same molecule, the inhibition of growth at 10 µM [19] was > 10%, the inhibition of growth at 10 µM [20] was > 10% and the inhibition of growth at 10 µM [21] was > 10%. The inhibition of growth at 10 µM [22] was > 10%, the inhibition of growth at 10 µM [23] was > 10% and the inhibition of growth at 10 µM [24] was > 10%. For the same molecule, the inhibition of growth at 10 µM [25] was > 10%, the inhibition of growth at 10 µM [26] was > 10% and the inhibition of growth at 10 µM [27] was > 10%. For the same molecule, the inhibition of growth at 10 µM [28] was > 10%, the inhibition of growth at 10 µM [29] was > 10% and the inhibition of growth at 10 µM [30] was 24.5%. The inhibition of growth at 10 µM [31] was > 10%, the inhibition of growth at 10 µM [32] was > 10% and the inhibition of growth at 10 µM [33] was 11.3%. The inhibition of growth at 10 µM [34] was > 10%, the inhibition of growth at 10 µM [35] was > 10% and the inhibition of growth at 10 µM [36] was > 10%. For the same molecule, the inhibition of growth at 10 µM [37] was > 10%, the inhibition of growth at 10 µM [38] was > 10% and the inhibition of growth at 10 µM [39] was > 10%. For the same molecule, the inhibition of growth at 10 µM [40] was > 10% and the inhibition of growth at 10 µM [41] was > 10%.
